Source: ChEMBL document CHEMBL3244382, “Structural requirements for antileukemic activity among the naturally occurring and semisynthetic maytansinoids” (J Med Chem, 1978)
Converted amounts (≈) assume the structure as drawn. The source made the active and inactive calls.

Tests used:
[1] = tested on: Mus musculus; experiment: Toxicity in PS mouse allografted with mouse P388 cells assessed as change in body weight at 12.5 ug/kg relative to control; type: organism-based; conditions: in vivo, 0.0125 mg/kg
How it was run: (§1)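 P388 (PS) leukemia in mice, 6 mice per dose group. Weight change is the difference in grams between treated and control animals. Survivors are recorded on toxicity day, normally 4 days after the first injection.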

[2] = tested on: Mus musculus; experiment: Toxicity in PS mouse allografted with mouse P388 cells assessed as change in body weight at 1.6 ug/kg relative to control; type: organism-based; conditions: in vivo, 0.0016 mg/kg; how it was run: as §1
[3] = tested on: Mus musculus; experiment: Toxicity in PS mouse allografted with mouse P388 cells assessed as change in body weight at 0.8 ug/kg relative to control; type: organism-based; conditions: in vivo, 0.0008 mg/kg
How it was run: (§2)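 PS (P388 leukemia) mice, six per dose group. Toxicity read as the difference in grams between the weights of treated and control animals.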

[4] = tested on: P388; experiment: Antitumor activity against mouse P388 cells allografted in PS mouse assessed as median survival time at 100 ug/kg relative to control; type: functional
How it was run: (§3)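 P388 leukemia (PS) in mice, six mice started per dose group. Read-out is T/C: median survival time of the treated group divided by that of the untreated control group, expressed as a percent. The NIH protocol counts a compound as active when T/C > 125%.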

[5] = tested on: Mus musculus; experiment: Toxicity in PS mouse allografted with mouse P388 cells assessed as survival at 0.8 ug/kg after 4 days; type: organism-based; conditions: in vivo, 0.0008 mg/kg, 96 h
How it was run: (§4)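 PS (P388) leukemic mice, six started per dose group. Toxicity scored as survivors on the toxicity day over the number of mice started. The toxicity day is normally 4 days after the first injection.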

[6] = tested on: Mus musculus; experiment: Toxicity in PS mouse allografted with mouse P388 cells assessed as change in body weight at 3.1 ug/kg relative to control; type: organism-based; conditions: in vivo, 0.0031 mg/kg; how it was run: as §1
[7] = tested on: P388; experiment: Antitumor activity against mouse P388 cells allografted in PS mouse assessed as median survival time at 0.2 ug/kg relative to control; type: functional; how it was run: as §3
[8] = tested on: P388; experiment: Antitumor activity against mouse P388 cells allografted in PS mouse assessed as median survival time at 0.8 ug/kg relative to control; type: functional; how it was run: as §3
[9] = tested on: Mus musculus; experiment: Toxicity in PS mouse allografted with mouse P388 cells assessed as survival at 25 ug/kg after 4 days; type: organism-based; conditions: in vivo, 0.025 mg/kg, 96 h; how it was run: as §4
[10] = tested on: Mus musculus; experiment: Toxicity in PS mouse allografted with mouse P388 cells assessed as survival at 6.2 ug/kg after 4 days; type: organism-based; conditions: in vivo, 0.0062 mg/kg, 96 h; how it was run: as §4
[11] = tested on: P388; experiment: Antitumor activity against mouse P388 cells allografted in PS mouse assessed as median survival time at 25 ug/kg relative to control; type: functional; how it was run: as §3
[12] = biological target: Tubulin (Homo sapiens) (UniProt P68371+Q9H4B7+P0DPH7+P68366+Q13509+Q71U36+P04350+Q3ZCM7+P07437+P68363+Q9BQE3+Q6PEY2+Q13885+Q9BVA1+Q9BUF5); experiment: Inhibition of brain tubulin polymerization (unknown origin) at 37 degC by spectrophotometry
[13] = tested on: Mus musculus; experiment: Toxicity in PS mouse allografted with mouse P388 cells assessed as survival at 0.4 ug/kg after 4 days; type: organism-based; conditions: in vivo, 0.0004 mg/kg, 96 h; how it was run: as §4
[14] = tested on: Mus musculus; experiment: Toxicity in PS mouse allografted with mouse P388 cells assessed as survival at 0.2 ug/kg after 4 days; type: organism-based; conditions: in vivo, 0.0002 mg/kg, 96 h; how it was run: as §4
[15] = tested on: Mus musculus; experiment: Toxicity in PS mouse allografted with mouse P388 cells assessed as change in body weight at 0.2 ug/kg relative to control; type: organism-based; conditions: in vivo, 0.0002 mg/kg; how it was run: as §2
[16] = tested on: Mus musculus; experiment: Toxicity in PS mouse allografted with mouse P388 cells assessed as survival at 12.5 ug/kg after 4 days; type: organism-based; conditions: in vivo, 0.0125 mg/kg, 96 h; how it was run: as §4
[17] = tested on: P388; experiment: Antitumor activity against mouse P388 cells allografted in PS mouse assessed as median survival time at 3.1 ug/kg relative to control; type: functional; how it was run: as §3
[18] = tested on: Paracentrotus lividus; experiment: Antimitotic activity against sea urchin eggs assessed as drug level causing inhibition of mitosis; type: functional; conditions: Egg
[19] = tested on: P388; experiment: Antitumor activity against mouse P388 cells allografted in PS mouse assessed as median survival time at 0.4 ug/kg relative to control; type: functional; how it was run: as §3
[20] = tested on: Mus musculus; experiment: Toxicity in PS mouse allografted with mouse P388 cells assessed as survival at 50 ug/kg after 4 days; type: organism-based; conditions: in vivo, 0.05 mg/kg, 96 h; how it was run: as §4
[21] = tested on: P388; experiment: Antitumor activity against mouse P388 cells allografted in PS mouse assessed as median survival time at 1.6 ug/kg relative to control; type: functional; how it was run: as §3
[22] = tested on: Mus musculus; experiment: Toxicity in PS mouse allografted with mouse P388 cells assessed as survival at 1.6 ug/kg after 4 days; type: organism-based; conditions: in vivo, 0.0016 mg/kg, 96 h; how it was run: as §4
[23] = tested on: KB; experiment: Cytotoxicity against human KB cells; type: functional; conditions: read-out: ED50 (the source's name)
[24] = tested on: P388; experiment: Antitumor activity against mouse P388 cells allografted in PS mouse assessed as median survival time at 50 ug/kg relative to control; type: functional; how it was run: as §3
[25] = tested on: Mus musculus; experiment: Toxicity in PS mouse allografted with mouse P388 cells assessed as change in body weight at 25 ug/kg relative to control; type: organism-based; conditions: in vivo, 0.025 mg/kg; how it was run: as §1
[26] = tested on: Mus musculus; experiment: Toxicity in PS mouse allografted with mouse P388 cells assessed as change in body weight at 0.4 ug/kg relative to control; type: organism-based; conditions: in vivo, 0.0004 mg/kg; how it was run: as §2
[27] = tested on: P388; experiment: Antitumor activity against mouse P388 cells allografted in PS mouse assessed as median survival time at 6.2 ug/kg relative to control; type: functional; how it was run: as §3
[28] = tested on: Mus musculus; experiment: Toxicity in PS mouse allografted with mouse P388 cells assessed as change in body weight at 6.2 ug/kg relative to control; type: organism-based; conditions: in vivo, 0.0062 mg/kg; how it was run: as §1
[29] = tested on: Mus musculus; experiment: Toxicity in PS mouse allografted with mouse P388 cells assessed as change in body weight at 50 ug/kg relative to control; type: organism-based; conditions: in vivo, 0.05 mg/kg; how it was run: as §1
[30] = tested on: Mus musculus; experiment: Toxicity in PS mouse allografted with mouse P388 cells assessed as survival at 100 ug/kg after 4 days; type: organism-based; conditions: in vivo, 0.1 mg/kg, 96 h; how it was run: as §4
[31] = tested on: P388; experiment: Antitumor activity against mouse P388 cells allografted in PS mouse assessed as median survival time at 12.5 ug/kg relative to control; type: functional; how it was run: as §3
[32] = tested on: Mus musculus; experiment: Toxicity in PS mouse allografted with mouse P388 cells assessed as change in body weight at 100 ug/kg relative to control; type: organism-based; conditions: in vivo, 0.1 mg/kg; how it was run: as §1
[33] = tested on: Mus musculus; experiment: Toxicity in PS mouse allografted with mouse P388 cells assessed as survival at 3.1 ug/kg after 4 days; type: organism-based; conditions: in vivo, 0.0031 mg/kg, 96 h; how it was run: as §4
[34] = tested on: P388; experiment: Antitumor activity against mouse P388 cells allografted in PS mouse assessed as median survival time at 200 ug/kg relative to control; type: functional; how it was run: as §3
[35] = tested on: Mus musculus; experiment: Toxicity in PS mouse allografted with mouse P388 cells assessed as survival at 400 ug/kg after 4 days; type: organism-based; conditions: in vivo, 0.4 mg/kg, 96 h; how it was run: as §4
[36] = tested on: P388; experiment: Antitumor activity against mouse P388 cells allografted in PS mouse assessed as median survival time at 400 ug/kg relative to control; type: functional; how it was run: as §3
[37] = tested on: Mus musculus; experiment: Toxicity in PS mouse allografted with mouse P388 cells assessed as change in body weight at 200 ug/kg relative to control; type: organism-based; conditions: in vivo, 0.2 mg/kg; how it was run: as §1
[38] = tested on: Mus musculus; experiment: Toxicity in PS mouse allografted with mouse P388 cells assessed as survival at 200 ug/kg after 4 days; type: organism-based; conditions: in vivo, 0.2 mg/kg, 96 h; how it was run: as §4
[39] = tested on: Mus musculus; experiment: Toxicity in PS mouse allografted with mouse P388 cells assessed as change in body weight at 400 ug/kg relative to control; type: organism-based; conditions: in vivo, 0.4 mg/kg; how it was run: as §1

| SMILES | Activity [1] [g] | T/C [4] [%] | Activity [6] [g] | Activity [9] | Activity [10] | T/C [11] [%] | inhibition [12] | Activity [16] | T/C [17] [%] | Activity [18] | Activity [20] | EC50 [23] [µg/mL] | T/C [24] [%] | Activity [25] [g] | T/C [27] [%] | Activity [28] [g] | Activity [29] [g] | Activity [30] | T/C [31] [%] | Activity [32] [g] | also measured |
| --- | --- | --- | --- | --- | --- | --- | --- | --- | --- | --- | --- | --- | --- | --- | --- | --- | --- | --- | --- | --- | --- |
| COc1cc2cc(c1Cl)NC(=O)/C=C/[C@]1(C)O[C@H]1[C@H](C)[C@@H]1C[C@@](O)(NC(=O)O1)[C@H](OC)/C=C/C=C(\C)C2 | -0.5 | 95 | -0.2 | Non-toxic | Non-toxic | 110 | Active | Non-toxic | 115 | 1 µM | Non-toxic | 0.019 (≈ 0.0356 µM) | 110 | -0.5 | 115 | 0.4 | -0.3 | Non-toxic | 110 | 1.2 | Activity [2]: 0 g; Activity [3]: -0.1 g; Activity [5]: Non-toxic; T/C [7]: 100%; T/C [8]: 90%; Activity [13]: Non-toxic; Activity [14]: Non-toxic; Activity [15]: 1 g; T/C [19]: 100%; T/C [21]: 100%; Activity [22]: Non-toxic; Activity [26]: 0.1 g; Activity [33]: Non-toxic |
| CCO[C@]12C[C@H](OC(=O)N1)[C@@H](C)[C@@H]1O[C@@]1(C)[C@@H](OC(=O)[C@H](C)N(C)C(C)=O)CC(=O)N(C)c1cc(cc(OC)c1Cl)C/C(C)=C/C=C/[C@H]2OC | -0.3 | 105 | -0.7 | Non-toxic | Non-toxic | 116 | Active | Non-toxic | 99 | 1 ×10⁻⁷ mol/L | Non-toxic | 0.011 (≈ 0.0153 µM) | 98 | -0.3 | 99 | -1.3 | -0.8 | Non-toxic | 101 | -2 | Activity [2]: -0.1 g; T/C [34]: 98%; Activity [35]: Non-toxic; T/C [36]: 100%; Activity [37]: 0.3 g; Activity [38]: Non-toxic; T/C [21]: 99%; Activity [22]: Non-toxic; Activity [39]: -0.6 g; Activity [33]: Non-toxic |
| COc1cc2cc(c1Cl)N(C)C(=O)CC(O)C1(C)OC1C(C)C1CC(O)(NC(=O)O1)C(OC)/C=C/C=C(\C)C2 (stereo not given) [MAYTANSINOL] | 1.5 | 105 | 0.9 | Non-toxic | Non-toxic | 94 | Active | Non-toxic | 102 | 1 ×10⁻⁵ mol/L | Non-toxic | 0.19 (≈ 0.336 µM) | 112 | 0.5 | 102 | 0.5 | -0.4 | Non-toxic | 102 | 1.2 | T/C [34]: 112%; Activity [35]: Non-toxic; T/C [36]: 102%; Activity [37]: -1.8 g; Activity [38]: Non-toxic; Activity [39]: -2.6 g; Activity [33]: Non-toxic |
